The record followed here is ChEMBL document CHEMBL1124688, “9,11-Epoxy-9-homo-14-thiaprost-5-enoic acid derivatives: potent thromboxane A2 antagonists” (J Med Chem, 1989).

pIC50, pKd: −log10 of the molar value. Several values for one entry are separate records, joined by “and”; a condition that tells them apart may be missing. Equal entries are not always repeated. Where only a bound is given, the exact number is not on record here.

What is called pKd is the Kd on a negative log10 scale, so that one unit is a factor of ten. The term Inhibition denotes the change of the read-out against control, counted positive when it falls. Usually inhibition stands for how much of the control response was suppressed.

The species entered for experiment [1] is Rattus norvegicus. Description: maximal contraction of rat stomach strip by 3 x 10e -7M serotonin. Type of experiment: functional.
The species named for experiment [2] is Rattus norvegicus. Description: Concentration required to elicit 50% of the maximal contraction of rat stomach strip. Type of experiment: functional. A digest of the protocol: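 Rat stomach strip contraction was measured as the concentration giving 50% of the maximal contraction produced by 3×10^-7 M serotonin.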
In experiment [3] the target is T1, Thromboxane A2 receptor (Homo sapiens, UniProt P21731).
T1 sequence (P21731 whole entry): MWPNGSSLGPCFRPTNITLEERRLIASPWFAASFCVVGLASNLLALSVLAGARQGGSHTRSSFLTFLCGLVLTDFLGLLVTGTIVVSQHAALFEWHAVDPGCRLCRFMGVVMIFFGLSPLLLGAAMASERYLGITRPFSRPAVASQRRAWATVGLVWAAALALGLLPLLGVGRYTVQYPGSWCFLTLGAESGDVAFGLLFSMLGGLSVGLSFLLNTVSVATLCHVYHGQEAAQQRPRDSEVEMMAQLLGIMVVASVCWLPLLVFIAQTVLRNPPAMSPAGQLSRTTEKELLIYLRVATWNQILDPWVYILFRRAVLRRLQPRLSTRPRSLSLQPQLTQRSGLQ
Description: Inhibition of specific binding of HSQ(5,6-di-3H-SQ 29,548) in washed platelets. Further details: species or system Cavia porcellus.

Experiment [4] has as its system Cavia porcellus. Description: Change in mean arterial blood pressure(MABP) in guinea pigs by 1 mg/kg of intravenously administered compound; activity MABP. The class given is functional, Artery. To be noted: route intravenous. Summed up: (§1)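 Anesthetized guinea pigs were challenged with arachidonic acid, and lung mechanics (lung resistance, dynamic compliance) and mean arterial blood pressure were recorded. Compounds were given as a 1.0 mg/kg rapid iv infusion, with n = 5 versus vehicle. Inhibition above 100% denotes reversal of the blood-pressure response.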

Experiment [5] deals with Cavia porcellus. As to the kind of experiment: Change in mean arterial blood pressure(MABP) in guinea pigs by 1 mg/kg of intravenously administered compound. Type of experiment: functional, Artery. To be noted: route intravenous. A digest of the protocol: as §1
The species entered for experiment [6] is Homo sapiens. Description: In vitro evaluation for arachidonic acid induced platelet aggregation of human platelet-rich plasma. The class given is functional. To be noted: read-out: I50. Summed up: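 Human platelet-rich plasma was aggregated with arachidonic acid (800 μM). An ADP (20 μM)-induced aggregation run served as a counter-screen.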
In experiment [7] the test system is Cavia porcellus. As to the kind of experiment: Inhibition of arachidonic acid-induced response in guinea pigs by 1 mg/kg of intravenously administered compound. To be noted: route intravenous. Type of experiment: functional. Further details: scale not given: the % may be the effect or the level left. A digest of the protocol: as §1
Experiment [8] is filed under the species Cavia porcellus. As to the kind of experiment: Duration of action of compound for inhibition of arachidonic acid-induced response in guinea pigs. Type of experiment: functional.
The species named for experiment [9] is Homo sapiens. As to the kind of experiment: Percent inhibition on the synthesis of thromboxane B2 at a dose of 31 uM. The class given is functional. A digest of the protocol:
(§2)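 Arachidonic acid metabolism was measured in a lysed platelet preparation. Thromboxane synthesis (as TxB2) and PGE2 production were determined at each listed test concentration.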

For experiment [10], the species on record is Homo sapiens. Description: Percent inhibition on the synthesis of thromboxane B2 at a dose of 10 uM. Type of experiment: functional. Summed up:
as §2

Experiment [11] is filed under the species Homo sapiens. As to the kind of experiment: Percent inhibition on the synthesis of thromboxane B2 at a dose of 1.0 uM. Type of experiment: functional. Summed up: as §2
The species entered for experiment [12] is Homo sapiens. As to the kind of experiment: Percent inhibition on the synthesis of thromboxane B2 at a dose of 100 uM. The class given is functional. A digest of the protocol: as §2
Experiment [13] addresses T1, Thromboxane A2 receptor. As to the kind of experiment: Compound was evaluated for inhibition of specific binding of HSQ (5,6-di-3H-SQ 29,548) in washed platelets. Details: species or system Cavia porcellus.
The species named for experiment [14] is Homo sapiens. As to the kind of experiment: Percentage stimulation on the synthesis of PGE-2 was at a dose of 31 uM. Type of experiment: functional. Summed up:
as §2

The species entered for experiment [15] is Homo sapiens. Description: (§3) Percentage stimulation on the synthesis of PGE-2 was at a dose of 100 uM. The class given is functional. A digest of the protocol: as §2
Experiment [16] is filed under the species Cavia porcellus. As to the kind of experiment: Duration of action of compound for Inhibition of arachidonic acid-induced response in guinea pigs. The class given is functional.
For experiment [17], the species on record is Homo sapiens. Description: Percentage stimulation on the synthesis of PGE-2 at a dose of 1.0 uM. The class given is functional. A digest of the protocol:
as §2

Experiment [18] is filed under the species Homo sapiens. As to the kind of experiment: Percent inhibition on the synthesis of thromboxane B2 at a dose of 3.1 uM. The class given is functional. Summed up: as §2
The species named for experiment [19] is Cavia porcellus. As to the kind of experiment: In vitro evaluation for antagonist activity against the contraction-induced by histamine (1 ug/mL). Type of experiment: functional. To be noted: read-out: I50. A digest of the protocol:
(§4)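 Guinea pig trachea spirals were contracted by either 9,11-azo-PGH2 (a stable PGH2/TxA2 mimetic) or histamine, and compounds were tested for blockade of these contractions.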

The species entered for experiment [20] is Homo sapiens. Description: Percentage stimulation on the synthesis of PGE-2 was at a dose of 10 uM. Type of experiment: functional. A digest of the protocol:
as §2

For experiment [21], the species on record is Homo sapiens. As to the kind of experiment: Percentage stimulation on the synthesis of PGE-2 was at a dose of 3.1 uM. The class given is functional. Summed up:
as §2

Experiment [22] has as its system Cavia porcellus. As to the kind of experiment: Change in mean arterial blood pressure in guinea pigs by 1 mg/kg of intravenously administered compound. To be noted: route intravenous. The class given is functional, Artery. Summed up: as §1
For experiment [23], the species on record is Cavia porcellus. As to the kind of experiment: In vitro evaluation for antagonist activity against the contraction-induced by 9,11-azo-PGH2 (0.1 ug/mL). Type of experiment: functional. To be noted: read-out: I50. Summed up:
as §4

Experiment [24] concerns the target Thromboxane A2 receptor (Homo sapiens) (UniProt P21731). As to the kind of experiment: Compound was evaluated for inhibition of specific binding of HSQ (5,6-di-3H-SQ 29,548) in washed platelets.
Experiment [25] relates to thromboxane-A synthase (Homo sapiens). As to the kind of experiment: Percent inhibition on the synthesis of thromboxane B2 at a dose of 100 uM.
Experiment [26] is filed under the species Homo sapiens. Described as §3. Type of experiment: functional. A digest of the protocol: as §2
This is another data set of the same source.

Experiment [27] relates to thromboxane-A synthase (Homo sapiens). Description: Percent inhibition on the synthesis of thromboxane B2 at a dose of 10 uM.
Experiment [28] is filed under the species Homo sapiens. Description: Percentage stimulation on the synthesis of PGE-2 at a dose of 10 uM. Type of experiment: functional. Summed up: as §2
Experiment [29] deals with thromboxane-A synthase (Homo sapiens). Description: Percent inhibition on the synthesis of thromboxane B2 at a dose of 1000 uM.
The species entered for experiment [30] is Homo sapiens. As to the kind of experiment: Percentage stimulation on the synthesis of PGE-2 was at a dose of 1000 uM. The class given is functional. A digest of the protocol: as §2

Consider `CSCSCC1C2CCC(O2)C1C/C=C\CCCC(=O)O` (stereo not given), for which the Contraction in the experiment listed under Rattus norvegicus [1] was found to be 28%.

As for `CC/C=C/CCSCC1C2CCC(O2)C1CC=CCCCC(=O)O` (stereo not given), the A50 in the experiment listed under Rattus norvegicus [2] was 0.04 µM.

`CCCCCCSC[C@H]1C2CC[C@@H](O2)[C@H]1C/C=C\CCCC(=O)O` (single isomer, unassigned; (+)) [listing 1 of 2 here]: the Contraction in the experiment listed under Rattus norvegicus [1] came out at 6%.

In the experiment listed under Rattus norvegicus [1], `CCCCCC[S+]([O-])CC1C2CCC(O2)C1C/C=C\CCCC(=O)O` (stereo not given) returned a Contraction of 9%. In addition, the A50 in the experiment filed under Rattus norvegicus [2] amounted to 21 µM.

Turning to `CCCSCC1C2CCC(O2)C1C/C=C\CCCC(=O)O` (stereo not given), on Thromboxane A2 receptor [3], the pKd is 7.01. Moreover, the Activity with Cavia porcellus [4] is 50%; in the experiment with Cavia porcellus [7] it was 131% and 97%. Moreover, the Agonist activity in the experiment with Cavia porcellus [5] worked out at 50%. Further, in the experiment filed under Homo sapiens [6], the pIC50 was 6.15.

Consider `CCCCCCS(=O)(=O)CC1C2CCC(O2)C1C/C=C\CCCC(=O)O` (stereo not given), for which the A50 in the experiment listed under Rattus norvegicus [2] amounted to 8 µM.

With `CCCCSCC1C2CCC(O2)C1C/C=C\CCCC(=O)O` (stereo not given), the Agonist activity in the experiment on Cavia porcellus [5] (1 mg/kg) was 58% and 98%. In the experiment filed under Cavia porcellus [8], this compound had a Duration below 60 min. The Activity with Cavia porcellus [7] was 136% and 180%.

As for `CSCC1C2CCC(O2)C1C/C=C\CCCC(=O)O` (stereo not given), the Contraction in the experiment filed under Rattus norvegicus [1] stood at 30%.

On to `CCCCCCSC[C@H]1C2CC[C@@H](O2)[C@H]1C/C=C\CCCC(=O)O` (single isomer, unassigned; (-)), for which the Inhibition came to 29% in the experiment filed under Homo sapiens [9]; 17% in the experiment listed under Homo sapiens [10]; 7% in the experiment listed under Homo sapiens [11]; 69% in the experiment filed under Homo sapiens [12]; 3% in the experiment filed under Homo sapiens [18]. Further, the pKd at Thromboxane A2 receptor [13] was 8.80. In addition, the Stimulation in the experiment listed under Homo sapiens [14] is 404%; in the experiment filed under Homo sapiens [15], 556%; in the experiment filed under Homo sapiens [17] it was 174%; in the experiment filed under Homo sapiens [20], 230%; in the experiment filed under Homo sapiens [21], 137%. This compound showed a Duration in the experiment listed under Cavia porcellus [16] below 60 min. The pIC50 in the experiment filed under Cavia porcellus [19] is below 4.00; in the experiment listed under Homo sapiens [6], 6.00; in the experiment listed under Cavia porcellus [23], 6.30. Also, the “Activity MABP” value with Cavia porcellus [22] was 107% and 153%. The A50 in the experiment filed under Rattus norvegicus [2] was 25 µM.

Turning to `CCC/C=C/CSCC1C2CCC(O2)C1CC=CCCCC(=O)O` (stereo not given), the Duration in the experiment filed under Cavia porcellus [16] is below 60 min. Also, in experiment [24], the pKd is 8.51. The pIC50 was below 4.00 in the experiment filed under Cavia porcellus [19] and 6.40 in the experiment filed under Cavia porcellus [23]. In the experiment with Cavia porcellus [22], the “Activity MABP” value is 76% and 192%. In addition, the A50 in the experiment listed under Rattus norvegicus [2] was 26 µM.

Consider `CCCCCCSC[C@H]1C2CC[C@@H](O2)[C@H]1C/C=C\CCCC(=O)O` (single isomer, unassigned; (+)) [listing 2 of 2 here], for which the inhibition in experiment [25] amounted to 45%; in experiment [27], 33%; in experiment [29], 75%. In addition, the Stimulation in the experiment filed under Homo sapiens [26] was 44%; in the experiment listed under Homo sapiens [28] it was 27%; in the experiment listed under Homo sapiens [30], -51%.

Regarding `O=C(O)CCC/C=C\CC1C2CCC(O2)C1CSc1ccccc1` (stereo not given), the A50 in the experiment listed under Rattus norvegicus [2] worked out at 0.8 µM.
